Source: ChEMBL document CHEMBL1156610, “Synthesis, biological evaluation, and molecular modeling studies of methylene imidazole substituted biaryls as inhibitors of human 17alpha-hydroxylase-17,20-lyase (CYP17)--part II: Core rigidification and influence of substituents at the methylene bridge” (Bioorg Med Chem, 2008)

Tests used:
[1] = molecular target: T1, Steroid 17-alpha-hydroxylase/17,20 lyase (Homo sapiens, UniProt P05093); assay: Inhibition of human CYP17 expressed in Escherichia coli coexpressed with cytochrome P450 reductase
T1 sequence (P05093 whole entry): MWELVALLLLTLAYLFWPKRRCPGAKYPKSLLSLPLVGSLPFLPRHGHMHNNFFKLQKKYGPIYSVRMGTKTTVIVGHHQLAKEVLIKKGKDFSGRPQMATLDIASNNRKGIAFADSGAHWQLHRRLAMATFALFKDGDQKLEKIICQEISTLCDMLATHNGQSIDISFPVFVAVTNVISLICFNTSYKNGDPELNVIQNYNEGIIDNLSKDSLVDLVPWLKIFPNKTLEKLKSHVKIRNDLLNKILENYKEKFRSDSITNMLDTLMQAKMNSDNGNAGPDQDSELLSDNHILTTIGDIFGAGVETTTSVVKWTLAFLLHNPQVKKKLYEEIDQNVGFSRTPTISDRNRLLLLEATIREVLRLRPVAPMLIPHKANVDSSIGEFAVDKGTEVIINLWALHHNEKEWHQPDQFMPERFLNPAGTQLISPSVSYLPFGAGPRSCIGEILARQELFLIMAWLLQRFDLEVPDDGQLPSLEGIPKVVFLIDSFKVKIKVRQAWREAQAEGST
Procedure, shortened: (§1)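 Enzyme source: 50,000g sediment from homogenized E. coli coexpressing human CYP17 and cytochrome P450 reductase. Substrate progesterone (25 µM as printed), NADPH cofactor.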

[2] = molecular target: CYP3A4 (Homo sapiens, UniProt P08684); assay: Inhibition of hepatic CYP3A4 expressed in insect microsomes at 1 uM; assay type: ADME, Microsome
Chain of CYP3A4 (P08684 whole entry): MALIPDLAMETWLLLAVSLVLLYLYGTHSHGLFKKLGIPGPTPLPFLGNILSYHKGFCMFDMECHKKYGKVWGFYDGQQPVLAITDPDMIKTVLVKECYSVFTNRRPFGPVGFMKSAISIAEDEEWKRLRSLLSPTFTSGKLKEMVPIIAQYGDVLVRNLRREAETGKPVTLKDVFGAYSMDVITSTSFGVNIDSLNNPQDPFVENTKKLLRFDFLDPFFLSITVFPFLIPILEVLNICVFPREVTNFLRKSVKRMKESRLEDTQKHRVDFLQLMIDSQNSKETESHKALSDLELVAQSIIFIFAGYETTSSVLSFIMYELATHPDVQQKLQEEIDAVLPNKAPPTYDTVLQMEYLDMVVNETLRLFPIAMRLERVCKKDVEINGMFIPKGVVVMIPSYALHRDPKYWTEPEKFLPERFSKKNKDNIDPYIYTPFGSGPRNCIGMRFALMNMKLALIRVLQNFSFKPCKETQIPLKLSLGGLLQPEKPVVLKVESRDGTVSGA
Procedure, shortened: (§2)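 Recombinant human enzymes from baculovirus-infected insect cell microsomes, run per supplier protocol. Test concentration 1 µM; values are means of at least three independent tests, standard deviations under 5%.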

[3] = molecular target: T2, CYP1A2 (Homo sapiens, UniProt P05177); assay: Inhibition of hepatic CYP1A2 expressed in insect microsomes at 1 uM; assay type: ADME, Microsome; procedure, shortened: as §2
T2 sequence (P05177 whole entry): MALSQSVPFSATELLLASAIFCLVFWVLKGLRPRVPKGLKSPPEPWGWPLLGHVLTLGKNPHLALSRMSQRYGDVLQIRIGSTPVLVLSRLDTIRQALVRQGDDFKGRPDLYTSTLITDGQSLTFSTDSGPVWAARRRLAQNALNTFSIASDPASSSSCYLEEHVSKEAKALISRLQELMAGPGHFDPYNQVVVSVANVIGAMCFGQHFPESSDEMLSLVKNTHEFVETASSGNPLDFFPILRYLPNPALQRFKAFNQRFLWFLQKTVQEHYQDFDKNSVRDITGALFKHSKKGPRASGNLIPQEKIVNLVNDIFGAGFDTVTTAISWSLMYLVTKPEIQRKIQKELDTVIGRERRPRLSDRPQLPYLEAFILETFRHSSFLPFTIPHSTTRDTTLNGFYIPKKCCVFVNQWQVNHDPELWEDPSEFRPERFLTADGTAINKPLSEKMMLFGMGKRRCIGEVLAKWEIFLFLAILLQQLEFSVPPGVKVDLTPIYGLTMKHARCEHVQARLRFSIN

[4] = molecular target: T1, Steroid 17-alpha-hydroxylase/17,20 lyase; assay: Inhibition of CYP17; procedure, shortened: as §1
[5] = molecular target: T3, CYP11B1 (Homo sapiens, UniProt P15538); assay: Inhibition of human CYP11B1 at 0.2 uM using [4-14C]-11-dexycorticosterone as a substrate; settings: probe [4-14C]-11-dexycorticosterone
T3 sequence (P15538 whole entry): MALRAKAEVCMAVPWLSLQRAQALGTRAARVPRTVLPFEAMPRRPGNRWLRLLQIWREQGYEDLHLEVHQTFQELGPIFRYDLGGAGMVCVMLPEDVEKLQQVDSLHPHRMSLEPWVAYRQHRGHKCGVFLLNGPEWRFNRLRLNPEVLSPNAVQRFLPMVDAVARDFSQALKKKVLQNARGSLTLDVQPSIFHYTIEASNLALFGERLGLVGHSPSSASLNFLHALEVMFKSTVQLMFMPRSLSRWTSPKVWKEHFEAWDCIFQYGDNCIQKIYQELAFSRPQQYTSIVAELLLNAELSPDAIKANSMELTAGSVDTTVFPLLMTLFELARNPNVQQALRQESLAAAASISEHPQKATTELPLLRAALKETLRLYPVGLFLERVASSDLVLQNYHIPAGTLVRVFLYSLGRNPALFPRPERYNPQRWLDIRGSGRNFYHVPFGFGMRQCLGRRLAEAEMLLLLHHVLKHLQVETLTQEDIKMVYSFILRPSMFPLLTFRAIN
Procedure, shortened: (§3)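 V79MZh cells expressing human CYP11B1 or CYP11B2, incubated with [4-14C]-11-deoxycorticosterone as substrate; inhibitors tested at 0.2 µM.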

[6] = molecular target: T4, CYP11B2 (Homo sapiens, UniProt P19099); assay: Inhibition of human CYP11B2 at 0.2 uM using [4-14C]-11-dexycorticosterone as a substrate; settings: probe [4-14C]-11-dexycorticosterone; procedure, shortened: as §3
T4 sequence (P19099 whole entry): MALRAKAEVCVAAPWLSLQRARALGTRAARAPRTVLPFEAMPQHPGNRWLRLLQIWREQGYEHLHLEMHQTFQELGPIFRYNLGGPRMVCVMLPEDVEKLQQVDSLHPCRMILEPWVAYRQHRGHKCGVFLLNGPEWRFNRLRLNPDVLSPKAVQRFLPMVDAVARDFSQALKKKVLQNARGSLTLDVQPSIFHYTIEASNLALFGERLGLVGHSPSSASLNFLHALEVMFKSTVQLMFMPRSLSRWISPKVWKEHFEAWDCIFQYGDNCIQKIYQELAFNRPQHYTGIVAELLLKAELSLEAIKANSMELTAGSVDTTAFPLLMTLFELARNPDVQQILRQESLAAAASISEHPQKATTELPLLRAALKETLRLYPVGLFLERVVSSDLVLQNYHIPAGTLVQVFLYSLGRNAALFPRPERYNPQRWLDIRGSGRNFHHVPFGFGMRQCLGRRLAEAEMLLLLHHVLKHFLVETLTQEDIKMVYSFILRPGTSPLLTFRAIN

[7] = system: Rattus norvegicus; assay: Reduction in plasma testosterone level in Wistar rat at 50 mg/kg, po after 2 hrs; assay type: functional; parameters: scale not given: the % may be the effect or the level left
[8] = system: Rattus norvegicus; assay: Intrinsic clearance in Wistar rat at 50 mg/kg, po; assay type: ADME, organism-based; parameters: dose 50 mg/kg, route oral; settings: in vivo
Procedure, shortened: (§4)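 Male Wistar rats dosed orally at 50 mg/kg, or as acetate at 56 mg/kg (equivalent to 50 mg/kg parent). Plasma drug levels by LC–MS; non-compartmental analysis on mean plasma concentration–time data, values below detection limit set to zero. AUC, Cmax, tmax, terminal t1/2 and intrinsic hepatic clearance derived.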

[9] = molecular target: T5, CYP2B6 (Homo sapiens, UniProt P20813); assay: Inhibition of hepatic CYP2B6 expressed in insect microsomes at 1 uM; assay type: ADME, Microsome; procedure, shortened: as §2
T5 sequence (P20813 whole entry): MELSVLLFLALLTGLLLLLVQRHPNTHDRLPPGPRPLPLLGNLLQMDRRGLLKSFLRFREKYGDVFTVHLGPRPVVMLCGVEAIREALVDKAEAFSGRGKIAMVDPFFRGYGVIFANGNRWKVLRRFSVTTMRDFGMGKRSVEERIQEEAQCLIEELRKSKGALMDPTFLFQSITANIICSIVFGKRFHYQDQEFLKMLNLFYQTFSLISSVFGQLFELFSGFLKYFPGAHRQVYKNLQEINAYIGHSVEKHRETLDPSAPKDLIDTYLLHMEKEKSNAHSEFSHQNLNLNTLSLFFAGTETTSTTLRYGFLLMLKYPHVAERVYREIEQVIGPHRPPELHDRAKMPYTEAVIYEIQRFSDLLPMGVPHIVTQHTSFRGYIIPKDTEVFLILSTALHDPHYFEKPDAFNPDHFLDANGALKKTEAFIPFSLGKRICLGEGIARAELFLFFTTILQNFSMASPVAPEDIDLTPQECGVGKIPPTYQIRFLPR

[10] = Cmax in Wistar rat at 50 mg/kg, po; assay type: ADME, organism-based; parameters: dose 50 mg/kg, route oral; settings: in vivo; procedure, shortened: as §4
[11] = system: Rattus norvegicus; assay: Reduction in plasma testosterone level in Wistar rat at 50 mg/kg, po after 4 hrs; assay type: functional; parameters: scale not given: the % may be the effect or the level left
[12] = system: Rattus norvegicus; assay: Reduction in plasma testosterone level in Wistar rat at 50 mg/kg, po after 8 hrs; assay type: functional; parameters: scale not given: the % may be the effect or the level left
[13] = system: Rattus norvegicus; assay: Reduction in plasma testosterone level in Wistar rat at 50 mg/kg, po after 1 hr; assay type: functional; parameters: scale not given: the % may be the effect or the level left
[14] = Tmax in Wistar rat at 50 mg/kg, po; assay type: ADME, organism-based; parameters: dose 50 mg/kg, route oral; settings: in vivo; procedure, shortened: as §4
[15] = Terminal half life in Wistar rat at 50 mg/kg, po; assay type: ADME, organism-based; parameters: dose 50 mg/kg, route oral; settings: in vivo; procedure, shortened: as §4
[16] = molecular target: CYP2D6 (Homo sapiens, UniProt P10635); assay: Inhibition of hepatic CYP2D6 expressed in insect microsomes at 1 uM; assay type: ADME, Microsome; procedure, shortened: as §2
Chain of CYP2D6 (P10635 whole entry): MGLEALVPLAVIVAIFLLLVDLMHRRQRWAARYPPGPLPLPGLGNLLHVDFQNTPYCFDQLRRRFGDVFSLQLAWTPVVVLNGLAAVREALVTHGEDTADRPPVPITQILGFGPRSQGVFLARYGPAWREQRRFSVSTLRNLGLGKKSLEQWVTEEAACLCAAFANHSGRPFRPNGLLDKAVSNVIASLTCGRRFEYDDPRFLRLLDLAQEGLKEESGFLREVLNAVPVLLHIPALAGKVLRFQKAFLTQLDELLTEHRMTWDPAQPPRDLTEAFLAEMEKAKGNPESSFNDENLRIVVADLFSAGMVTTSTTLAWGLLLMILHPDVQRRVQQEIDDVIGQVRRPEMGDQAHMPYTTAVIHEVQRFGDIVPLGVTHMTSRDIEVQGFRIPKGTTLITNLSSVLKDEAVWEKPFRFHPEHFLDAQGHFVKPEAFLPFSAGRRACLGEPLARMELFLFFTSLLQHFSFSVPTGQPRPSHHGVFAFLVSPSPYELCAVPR

[17] = AUC (0 to infinity) in Wistar rat at 50 mg/kg, po; assay type: ADME, organism-based; parameters: time infinity, dose 50 mg/kg, route oral; settings: plasma; procedure, shortened: as §4
[18] = system: Rattus norvegicus; assay: Reduction in plasma testosterone level in Wistar rat at 50 mg/kg, po after 24 hrs; assay type: functional; parameters: Activity: scale not given: the % may be the effect or the level left
[19] = system: Rattus norvegicus; assay: Reduction in plasma testosterone level in Wistar rat at 50 mg/kg, po after 6 hrs; assay type: functional; parameters: scale not given: the % may be the effect or the level left
[20] = system: Rattus norvegicus; assay: Intrinsic clearance in Wistar rat at 56 mg/kg, po; assay type: ADME, organism-based; parameters: dose 56 mg/kg, route oral; settings: in vivo; procedure, shortened: as §4

CCC(c1ccc(-c2ccc(N3CCOCC3)cc2)cc1)n1ccnc1 (stereo not drawn)
IC50 [1]: 2.2 µM

CCC(c1ccc(-c2ccc(NC(=O)OC(C)(C)C)cc2)cc1)n1ccnc1 (stereo not drawn)
inhibition at 1 µM [2]: 52%
IC50 [1]: 1.7 µM

CCC(c1ccc(-c2ccc(O)cc2)cc1)n1ccnc1 (stereo not drawn)
IC50 [1]: 0.375 µM

CC(c1ccc2c(c1)Cc1ccccc1-2)n1ccnc1 (stereo not drawn)
inhibition at 1 µM [2]: 89%
inhibition at 1 µM [3]: 98%
IC50 [1]: 0.112 µM
IC50 [4]: 0.004 µM

CCC(CC)(c1ccc(-c2ccc(F)cc2)cc1)n1ccnc1
inhibition at 1 µM [2]: 95%
inhibition at 1 µM [3]: 51%
IC50 [1]: 1.3 µM

CC(c1ccc2c(c1)Cc1cc(F)ccc1-2)n1ccnc1 (stereo not drawn)
IC50 [1]: 0.168 µM

c1ccc2c(c1)Cc1cc(Cn3ccnc3)ccc1-2
IC50 [1]: 0.388 µM

CC(C)(c1ccc(-c2ccc(F)cc2)cc1)n1ccnc1
IC50 [1]: 3.8 µM

CCC(c1ccc(-c2ccc(N(C)C)cc2)cc1)n1ccnc1 (stereo not drawn)
IC50 [1]: > 5 µM

FC(F)(F)c1ccc(-c2ccc(Cn3ccnc3)cc2)cc1
IC50 [1]: > 5 µM

CC(c1ccc2c(c1)Cc1cc(O)ccc1-2)n1ccnc1 (stereo not drawn)
inhibition at 0.2 µM [5]: 96%
inhibition at 1 µM [2]: 89%
inhibition at 1 µM [3]: 93%
inhibition at 0.2 µM [6]: 98%
IC50 [1]: 0.099 µM

OCCC(c1ccc(-c2ccc(F)cc2)cc1)n1ccnc1 (stereo not drawn)
IC50 [1]: > 5 µM

CCC(c1ccc(-c2ccc(OC(F)(F)F)cc2)cc1)n1ccnc1 (stereo not drawn)
IC50 [1]: > 5 µM

c1ccc(-c2ccc(C(C3CCCCC3)n3ccnc3)cc2)cc1 (stereo not drawn)
IC50 [1]: 1.05 µM

c1ccc(CC(c2ccc(-c3ccccc3)cc2)n2ccnc2)cc1 (stereo not drawn)
IC50 [1]: 0.78 µM

CCC(c1ccc(-c2ccc(NC(C)=O)cc2)cc1)n1ccnc1 (stereo not drawn)
IC50 [1]: > 5 µM

CCC(c1ccc(-c2ccc(F)cc2)cc1)n1ccnc1 (stereo not drawn)
inhibition at 0.2 µM [5]: 66%
Activity [7]: 11.7%
CL [8]: 0.7 L/h/kg
inhibition at 1 µM [9]: 46%
Cmax [10]: 3.29 µg/mL
Activity [11]: 13.9%
Activity [12]: 13.4%
Activity [13]: 16.5%
Tmax [14]: 6 h
inhibition at 1 µM [2]: 88%
inhibition at 1 µM [3]: 97%
half-life [15]: 10 h
inhibition at 1 µM [16]: 54%
AUC(0-inf) [17]: 70.7 µg·h/mL
inhibition at 0.2 µM [6]: 66%
IC50 [1]: 0.345 µM
Activity [18]: 36.7%
Activity [19]: 13.9%

CC(=O)O[C@H]1CC[C@@]2(C)C(=CC[C@@H]3[C@@H]2CC[C@]2(C)C(c4cccnc4)=CC[C@@H]32)C1 [ABIRATERONE ACETATE]
Activity [7]: 44%
Activity [11]: 43.5%
CL [20]: 11.2 L/h/kg
Activity [12]: 35.6%
Activity [13]: 92.5%
relative plasma testosterone level [18]: 476%
Activity [19]: 43.3%

C[C@]12CC[C@H](O)CC1=CC[C@@H]1[C@@H]2CC[C@]2(C)C(c3cccnc3)=CC[C@@H]12 [ABIRATERONE]
inhibition at 1 µM [2]: 27%

c1ccc(-c2ccc(C(c3ccccc3)n3ccnc3)cc2)cc1 (stereo not drawn) [BIFONAZOLE]
IC50 [1]: 0.79 µM
